Where a SMILES comes first, the peptide text is derived from it. [ ]: non-standard residue; d: D form. d1Nal = N[C@H](Cc1cccc2ccccc12)C(=O)O; Phg = N[C@H](C(=O)O)c1ccccc1
Experiments:
[1] = biological target: T1, Growth hormone secretagogue receptor type 1 (Homo sapiens, UniProt Q92847); assay: Activation of human ghrelin receptor expressed in COS 7 cells using [2-3H]myo-inositol by inositol triphosphate turnover assay; format: functional, cell-based
How it was run: (§1)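 Stimulated with seven to nine peptide concentrations, stopped by aspirating medium. Lysate supernatant purified on anion-exchange resin. Emax = difference between constitutive activity and activity at maximal peptide effect; EC50 = half-maximal concentration.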

[2] = biological target: T1, Growth hormone secretagogue receptor type 1; assay: Ratio of EC50 of ghrelin to EC50 of compound at human ghrelin receptor expressed in COS 7 cells using [2-3H]myo-inositol by inositol triphosphate turnover assay; format: functional, cell-based
[3] = biological target: T1, Growth hormone secretagogue receptor type 1; assay: Displacement of [125I]-His-ghrelin from human ghrelin receptor expressed in COS7 cells incubated for 75 mins by scintillation counting based assay; format: cell-based, COS-7
Rattus norvegicus [4] = assay: Toxicity in rat assessed as decrease in activity at 1 nmol, icv measured over 120 mins; format: organism-based; conditions: in vivo, icv_or_intrathecal, 2 h
Rattus norvegicus [5] = assay: Toxicity in rat assessed as decrease in water consumption at 1 nmol, icv measured over 120 mins; format: organism-based; conditions: in vivo, icv_or_intrathecal, 2 h
[6] = biological target: T1, Growth hormone secretagogue receptor type 1; assay: Agonist activity at human ghrelin receptor expressed in COS 7 cells using [2-3H]myo-inositol by inositol triphosphate turnover assay relative to untreated control; format: functional, cell-based; how it was run: as §1
[7] = biological target: T1, Growth hormone secretagogue receptor type 1; assay: Agonist activity at FLAG-tagged human ghrelin receptor expressed in COS 7 cells using [2-3H]myo-inositol by inositol triphosphate turnover assay; format: functional, cell-based
How it was run: (§2)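 COS7 cells transiently or stably (hygromycin B 0.4 mg/mL) transfected with receptor; transient cells exposed 14 h to receptor DNA with metafectene. Day after transfection/seeding, labelled with [2-3H]myo-inositol (2 μCi/mL), then stimulated with seven to nine peptide concentrations; stopped by aspirating medium, lysate supernatant purified on anion-exchange resin. EC50 = half-maximal effect; Emax = difference between constitutive activity and maximal-effect activity.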

[8] = biological target: Growth hormone secretagogue receptor type 1 (Homo sapiens, UniProt Q92847, F119S); assay: Agonist activity at FLAG-tagged human ghrelin receptor Phe119:Ser mutant expressed in COS 7 cells using [2-3H]myo-inositol by inositol triphosphate turnover assay; format: functional, cell-based
[9] = biological target: Growth hormone secretagogue receptor type 1 (Homo sapiens, UniProt Q92847, S123A); assay: Agonist activity at FLAG-tagged human ghrelin receptor Ser123:Ala mutant expressed in COS 7 cells using [2-3H]myo-inositol by inositol triphosphate turnover assay; format: functional, cell-based; how it was run: as §2
Sequence of Growth hormone secretagogue receptor type 1 (Homo sapiens, UniProt Q92847, S123A) (Q92847 whole entry S123A): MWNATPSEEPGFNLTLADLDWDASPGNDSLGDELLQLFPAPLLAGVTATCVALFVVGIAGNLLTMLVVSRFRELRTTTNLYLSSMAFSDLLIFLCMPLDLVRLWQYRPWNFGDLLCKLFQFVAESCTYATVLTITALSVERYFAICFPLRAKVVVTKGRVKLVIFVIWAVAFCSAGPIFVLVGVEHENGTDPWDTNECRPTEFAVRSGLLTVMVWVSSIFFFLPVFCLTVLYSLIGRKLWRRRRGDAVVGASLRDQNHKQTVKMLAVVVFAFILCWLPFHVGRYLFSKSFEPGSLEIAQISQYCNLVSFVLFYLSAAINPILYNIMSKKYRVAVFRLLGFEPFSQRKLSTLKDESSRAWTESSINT

T1 sequence (Q92847 whole entry): as the sequence (Q92847 whole entry S123A) above, with A123S counted along it
Sequence of Growth hormone secretagogue receptor type 1 (Homo sapiens, UniProt Q92847, F119S) (Q92847 whole entry F119S): as the sequence (Q92847 whole entry S123A) above, with F119S, A123S counted along it

SMILES | EC50 [1] | Ratio EC50 [2] | IC50 [3] | other results
CC(C)C[C@H](NC(=O)[C@H](CC(C)C)NC(=O)[C@@H](Cc1c[nH]c2ccccc12)NC(=O)[C@@H](NC(=O)[C@@H](Cc1cccc2ccccc12)NC(=O)[C@@H](N)CCCCN)c1ccccc1)C(N)=O (H-K[d1Nal][Phg][dW]LL-NH2) | > 1000 nM |  |  | 
CC(C)C[C@H](NC(=O)[C@H](CC(C)C)NC(=O)[C@H](NC(=O)[C@H](Cc1ccccc1)NC(=O)[C@@H](Cc1c[nH]c2ccccc12)NC(=O)[C@@H](N)CCCCN)C(c1ccccc1)c1ccccc1)C(N)=O | > 1000 nM | > 700 | ≥ 1000 nM | 
CC(C)C[C@H](NC(=O)[C@H](CC(C)C)NC(=O)[C@@H](Cc1ccc(-c2ccccc2)cc1)NC(=O)[C@H](Cc1ccccc1)NC(=O)[C@@H](Cc1c[nH]c2ccccc12)NC(=O)[C@@H](N)CCCCN)C(N)=O | > 1000 nM | > 700 | ≥ 1000 nM | 
CC(C)C[C@H](NC(=O)[C@H](CC(C)C)NC(=O)[C@@H](Cc1cccc2ccccc12)NC(=O)[C@H](Cc1ccccc1)NC(=O)[C@@H](Cc1cccc2ccccc12)NC(=O)[C@@H](N)CCCCN)C(N)=O | > 1000 nM |  |  | 
CC(C)C[C@H](NC(=O)[C@H](CC(C)C)NC(=O)[C@@H](Cc1ccc(C(=O)c2ccccc2)cc1)NC(=O)[C@H](Cc1ccccc1)NC(=O)[C@@H](Cc1c[nH]c2ccccc12)NC(=O)[C@@H](N)CCCCN)C(N)=O | > 1000 nM | > 700 | ≥ 1000 nM | 
CC(C)C[C@H](NC(=O)[C@H](CC(C)C)NC(=O)[C@@H](Cc1c[nH]c2ccccc12)NC(=O)[C@H](Cc1ccccc1)NC(=O)[C@@H](Cc1cccc2ccccc12)NC(=O)[C@@H](N)CCCCN)C(N)=O |  |  |  | Activity (Rattus norvegicus [4]): Toxic; Activity (Rattus norvegicus [5]): Toxic
CC(C)C[C@H](NC(=O)[C@H](CC(C)C)NC(=O)[C@@H](Cc1ccc2ccccc2c1)NC(=O)[C@H](Cc1ccccc1)NC(=O)[C@@H](Cc1c[nH]c2ccccc12)NC(=O)[C@@H](N)CCCCN)C(N)=O |  | 9 |  | Emax [6]: 156%; EC50 [7]: 7.2 nM; EC50 [8]: 13.4 nM; EC50 [9]: 6.7 nM; Ki [3]: 234 nM
CC(C)C[C@H](NC(=O)[C@H](CC(C)C)NC(=O)[C@@H](Cc1cccc2ccccc12)NC(=O)[C@H](Cc1ccccc1)NC(=O)[C@@H](Cc1c[nH]c2ccccc12)NC(=O)[C@@H](N)CCCCN)C(N)=O |  | 12.8 |  | Emax [6]: 54%; Ki [3]: 247 nM

— ChEMBL document CHEMBL2169767 (J Med Chem, 2012)
